# Like-named read-outs stand apart in the source and are kept apart here.
# Tests used:
# [1] = test system: LoVo colon cancer xenograft; test: Xenograft tumor growth, SMI combined with 5FU, 14-day treatment; type: in vivo, Balb/c nude mice; details: compared to vehicle treated group; SMI 10 mL/kg/day, 5FU 15 mg/kg/3 days i.p., 14 days
# LoVo xenografts = test: Xenograft tumor growth, SMI or Rd combined with 5FU, 20-day treatment; type: in vivo, Balb/c mice; details: 20 days
# Procedure, shortened: (§1)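 LoVo-xenograft mice with all tumors above 50 mm3 were dosed i.p. for 20 days: 10 mL/kg/day, 5 mg/kg/day, and/or 5FU 15 mg/kg every 3 days. Body weight and tumor axes were recorded daily; tumor volume = 1/2 × a × b². Tumors were resected after treatment. Weight change was read after 17 days; mean ± SEM.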
# [2] = Mice body weight in the 5FU combination study; type: in vivo, Balb/c mice harboring LoVo xenografts; details: 5FU 15 mg/kg/3 days i.p.; 17-day treatment
# Procedure, shortened: as §1
# [3] = type: in vivo, mice harboring xenograft tumors; details: after intraperitoneal injection of Rb1, Rc, or Rd; data not shown
# [4] = type: in vivo, Balb/c nude mice harboring LoVo xenografts; details: for Cmax / Tmax: Balb/c nude, mouse, plasma
# Procedure, shortened: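 Male LoVo-xenograft nude mice (6 weeks old) received 10 mL/kg i.p., either once or daily for 8 days. Blood (~0.1 mL) was drawn from the oculi chorioideae vein into heparin tubes between 5 min and 96 h after the last dose, 5 mice per time point. Plasma was spun at 8000 rpm for 5 min and extracted with methanol. AUC0–∞ and the multiple/single ratio were derived.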
# [5] = test system: tumor vessels in LoVo xenografts; test: CD31/α-SMA double staining, pericyte coverage around tumor vessels; type: in vivo, Balb/c nude mice; details: 15 days i.p.; SMI, Rd-H 5 mg/kg; vs vehicle
# Procedure, shortened: (§2)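 Tumors from mice given test compound i.p. for 15 days were fixed in 4% PFA and cut into 12 μm sections. Sections were stained overnight with anti-CD31 at 1:100; for pericyte coverage, anti-SMA at 1:100 was added. Cy5- or Cy2-conjugated secondary (1:200) was applied for 1 h at 37 °C. Confocal Z-stacks were reconstructed in 3D or as maximum intensity projections. Compared with vehicle.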
# [6] = test system: tumor vessels in LoVo xenografts; test: CD31 staining of tumor slides, microvessels and vessel branches; type: in vivo, Balb/c nude mice; details: 15 days i.p.
# Procedure, shortened: as §2
# [7] = type: in vivo, Balb/c nude mice harboring LoVo xenografts
# [8] = type: in vivo, Balb/c nude mice harboring LoVo xenografts; details: 20 min after 15-day SMI treatment
# Procedure, shortened: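 Male 6-week Balb/c nude mice (18 ± 1 g) bearing LoVo xenografts were given SMI intraperitoneally for 15 days. Tumors collected 20 min after the final dose were minced and digested 1 h in DMEM with 2 mg/mL collagenase type I and 0.1 mg/mL DNase I. Cells were split into endothelial, hematopoietic and other fractions; purity was checked by flow cytometry (anti-mouse CD45, viability stain). n = 3, mean ± SEM.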
# [9] = Constituent ratio of ginsenosides in SMI, plasma, tumor and endothelial cells; type: in vivo, Balb/c nude mice harboring LoVo xenografts; details: 20 min after 15-day SMI treatment
# Procedure, shortened: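 Tissues were sampled 20 min after the last dose of a 15-day i.p. course. Tumors were digested 1 h in DMEM with collagenase I (2 mg/mL) and DNase I (0.1 mg/mL), then strained through 40 μm mesh. CD31+ cells were enriched with PE anti-mouse CD31 and anti-PE magnetic particles, with purity checked by CD45/viability flow cytometry; n = 3. Each ratio = concentration of the constituent / summed eight ginsenosides.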
# VEGF = test: ELISA of VEGF secretion in tumors; type: in vivo, Balb/c mice harboring LoVo xenografts; details: 15 days i.p., vs vehicle
# Procedure, shortened: (§3)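 Mice received test compound i.p. for 15 days. Tumors were harvested 20 min after the final dose and homogenized in RIPA buffer. VEGF and FGF were quantified by ELISA kit and normalized to protein content measured by BCA assay. Compared with vehicle.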
# FGF = test: ELISA of FGF secretion in tumors; type: in vivo, Balb/c mice harboring LoVo xenografts; details: 15 days i.p.; SMI, Rd-H 5 mg/kg, Rb1, Rg1; vs vehicle
# Procedure, shortened: as §3
# HUVECs [10] = test: Cell viability assay; type: cell-based, human; details: Rd 1–50 μmol/L, SMI 5 μL/mL; 24 h; normoxia or hypoxia
# Procedure, shortened: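 HUVECs were exposed to test compound for 24 h under normoxia or hypoxia (1% O2, 5% CO2). Viability was measured by MTT and expressed as a percentage of DMSO-treated cells under normoxia; n = 6.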
# HUVECs [11] = test: EDU staining; type: cell-based, human; details: Rd 2, 10, 50 μmol/L; 24 h; hypoxia
# HUVECs [12] = test: Wound healing migration assay; type: cell-based, human; details: 24 h
# Procedure, shortened: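 Confluent HUVEC monolayers were scratched with sterile pipette tips and given fresh DMEM containing test compound. Cells were incubated under normoxia or hypoxia (1% O2, 5% CO2) and imaged at 0 and 24 h. Migration length = (scratch area 0 h − scratch area 24 h)/scratch length; n = 6.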
# HUVECs [13] = test: Capillary-like tube formation assay; type: cell-based; details: Homo sapiens, HUVEC, read-out: Inhibition of tube formation ability of HUVECs
# Procedure, shortened: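 Conditioned medium was taken as supernatant after 24 h exposure to test compound (2, 10, 50 μmol/L). HUVECs were seeded at 5 × 10^4 cells/well on Matrigel and treated with this medium for 5.5 h under normoxia or hypoxia (1% O2, 5% CO2). Tubes were stained with calcein for 0.5 h before imaging.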
# HUVEC = test: Uptake of ginsenosides by HUVEC in vitro; type: cell-based, human; details: compared to Rb1 and Rb2 (Fig. S5)
# LoVo = test: Uptake of ginsenosides by LoVo in vitro; type: cell-based, human; details: compared to Rb1 and Rb2 (Fig. S5)
# [14] = 8-day vs single SMI 10 mL/kg/day i.p.
# [15] = SMI i.p., single or multiple not given
smiles,measurement,setting,value
"O=c1[nH]cc(F)c(=O)[nH]1 [5FU, 5-fluorouracil]",Suppression of tumor growth,[1],49.0%
same,Suppression of tumor growth,"LoVo xenografts; compared to vehicle + saline, SMI 10 mL/kg/day, Rd 5 mg/kg/day, 5FU 15 mg/kg/3 days i.p.",17%
same,Suppression of the increase of mice body weight,[2],65%
"CC(C)=CCC[C@](C)(O[C@@H]1O[C@H](CO)[C@@H](O)[C@H](O)[C@H]1O)[C@H]1CC[C@]2(C)[C@@H]1[C@H](O)C[C@@H]1[C@@]3(C)CC[C@H](O)C(C)(C)[C@@H]3CC[C@]12C [CK, compound K]",Detection in plasma or tumor tissues,[3],neither Rg3 nor CK could be detected
CC(C)=CCC[C@](C)(O[C@@H]1O[C@H](CO)[C@@H](O)[C@H](O)[C@H]1O)[C@H]1CC[C@]2(C)[C@@H]1[C@H](O)C[C@@H]1[C@@]3(C)CC[C@H](O)C(C)(C)[C@@H]3[C@@H](O[C@@H]3O[C@H](CO)[C@@H](O)[C@H](O)[C@H]3O[C@@H]3O[C@@H](C)[C@H](O)[C@@H](O)[C@H]3O)C[C@]12C [Re],Cmax,"[4]; ip, 10 mL/kg",1600 ng/mL
same,Tmax,"[4]; ip, 10 mL/kg",0.167 h
same,Cmax,"[4]; ip, 10 mL/kg/day",1300 ng/mL
same,Tmax,"[4]; ip, 10 mL/kg/day",0.167 h
"CC(C)=CCC[C@](C)(O[C@@H]1O[C@H](CO)[C@@H](O)[C@H](O)[C@H]1O)[C@H]1CC[C@]2(C)[C@@H]1[C@H](O)C[C@@H]1[C@@]3(C)CC[C@H](O[C@@H]4O[C@H](CO)[C@@H](O)[C@H](O)[C@H]4O[C@@H]4O[C@H](CO)[C@@H](O)[C@H](O)[C@H]4O)C(C)(C)[C@@H]3CC[C@]12C [Rd, ginsenoside Rd]",Increase of pericyte coverage around microvessels,[5],2.1 fold
same,"Effect on microvessels, branches and pericyte coverage",[6]; Rd-L 0.5 mg/kg,very modest effects
same,Decrease of the number of CD31+ microvessels,"[6]; SMI, Rd-H 5 mg/kg, vs vehicle",37%
same,Decrease of vessel branches,"[6]; SMI, Rd-H 5 mg/kg, vs vehicle",59%
same,AUC0–∞ ratio Multiple/Single in plasma,[4]; [14],5.28
same,Cmax,"[4]; intraperitoneal, 10 mL/kg",~10 µM
same,Cmax,"[4]; ip, 10 mL/kg",3200 ng/mL
same,Tmax,"[4]; ip, 10 mL/kg",4 h
same,Cmax,"[4]; ip, 10 mL/kg/day",10400 ng/mL
same,Tmax,"[4]; ip, 10 mL/kg/day",2 h
same,"AUC0–∞ in plasma relative to those of Re, Rg1, Rg3 and Ro",[4]; after single or multiple SMI administration,more than 20 times
same,AUC0–∞ ratio Multiple/Single in tumors,[7]; [14],10.53
same,"AUC0–∞ of Rd in tumors, times higher than that of Rb1",[7]; [15],8.0 times
same,"AUC0–∞ of Rd in tumors, times higher than that of Rb2/Rb3",[7]; [15],7.3 times
same,"AUC0–∞ of Rd in tumors, times higher than that of Rc",[7]; [15],3.6 times
same,"AUC0–∞ of Rd in tumors, times higher than that of Ro",[7]; [15],266.6 times
same,"Concentration of ginsenosides, endothelial cells (TECs)",[8],most abundant distribution in TECs
same,Constituent ratio in TECs,[9],40.3%
same,Constituent ratio in plasma,[9],16.0%
same,Constituent ratio in tumor tissues,[9],34.3%
same,Reduction of the secretion of VEGF in tumors,VEGF; Rd-L 0.5 mg/kg,32%
same,Reduction of the secretion of VEGF in tumors,"VEGF; SMI, Rd-H 5 mg/kg, Rb1, Rg1",32%
same,Suppression of the secretion of FGF in tumors,FGF,68%
same,Effect on cell viability of HUVECs,HUVECs [10],no effect on the cell viability
same,Effect on cellular proliferation of HUVECs (EDU/HOECHST),HUVECs [11],no significant effect on cellular proliferation
same,Suppression of hypoxia-induced HUVEC migration,HUVECs [12]; 50 μmol/L,88%
same,Effect on HUVECs migration,"HUVECs [12]; Rd 2, 10 and 50 μmol/L or SMI, hypoxia",suppressed HUVECs migration concentration-dependently
same,inhibition at 2 µM,HUVECs [13],18%
same,inhibition at 10 µM,HUVECs [13],40%
same,inhibition at 50 µM,HUVECs [13],56%
same,"Effect on tumor growth, given alone","LoVo xenografts; SMI 10 mL/kg/day or Rd 5 mg/kg/day i.p., without 5FU",no significant effect on tumor growth
same,Uptake by HUVEC,HUVEC,superior uptake
same,Uptake by LoVo,LoVo,superior uptake
